Measured values reported in ChEMBL document CHEMBL4765386, “Discovery of tertiary amide derivatives incorporating benzothiazole moiety as anti-gastric cancer agents in vitro via inhibiting tubulin polymerization and activating the Hippo signaling pathway” (Eur J Med Chem, 2020).
Active and inactive are the calls of the source. The calls are words filed in the database; no cut-off is given here.

Assays:
MGC-803 [1] = assay: Inhibition of tubulin polymerization in human MGC-803 cells assessed as decrease in filamentous structure at 20 to 60 nmol/L by DAPI staining based microscopic analysis; format: cell-based; details: dose 20-60 nmol/L
Method in brief: (§1)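 Cells cultured in RPMI-1640 with 10% FBS at 37 °C, 5% CO2, treated 48 h with 20, 40 and 60 nM; stained for β-tubulin (green) and nuclei (blue) and examined by microscopy.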

GES1 = assay: Cytotoxicity against human GES1 cells assessed as reduction in cell viability incubated for 48 hrs by MTT assay; format: functional, cell-based; details: GES1, 48 h
Method in brief: (§2)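 MTT assay. 5,000 cells per well in RPMI-1640 with 10% FBS and penicillin/streptomycin at 37 °C, 5% CO2. Compound added 24 h after seeding and left for 48 h. MTT was then added for 4 h at 37 °C, formazan dissolved in DMSO and absorbance read at 490 nm. IC50 calculated from three independent experiments.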

SGC-7901 [2] = assay: Induction of apoptosis in human SGC-7901 cells assessed as downregulation of c-IAP1 at 20 to 60 nM incubated for 48 hrs by Western blot analysis; format: functional, cell-based; details: dose 20-60 nM
Method in brief: (§3)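 Western blot on MGC-803 and SGC-7901 cells given 20, 40 and 60 nM compound or DMSO for 48 h. Denatured lysates were run on SDS-PAGE and transferred to PVDF, then probed with primary and secondary antibodies to detect apoptosis-related proteins.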

SGC-7901 [3] = assay: Induction of apoptosis in human SGC-7901 cells assessed as late apoptotic cells at 60 nM incubated for 48 hrs by annexin V-FITC and PI staining based flow cytometry analysis (reference value: 2.4 %); format: functional
MGC-803 [4] = assay: Induction of apoptosis in human MGC-803 cells assessed as upregulation of FADD at 20 to 60 nM incubated for 48 hrs by Western blot analysis; format: functional, cell-based; details: dose 20-60 nM; method in brief: as §3
MGC-803 [5] = assay: Inhibition of tubulin polymerization in human MGC-803 cells assessed as decrease in microtubule formation at 20 to 60 nmol/L by DAPI staining based microscopic analysis; format: cell-based; details: dose 20-60 nmol/L; method in brief: as §1
MGC-803 [6] = assay: Induction of cell cycle arrest in human MGC-803 cells assessed as increase in G2/M phase accumulation incubated for 24 hrs by PI staining based flow cytometry analysis; format: functional; details: dose 20-60 nM
Method in brief: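 Cells in RPMI-1640/10% FBS at 37 °C, 5% CO2, exposed to 20, 40 and 60 nM for 24 h before flow cytometric cell-cycle distribution analysis.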

SGC-7901 [7] = assay: Activation of Hippo signaling pathway in human SGC-7901 cells assessed as decrease in Bcl-2 expression incubated for 48 hrs by Western blot analysis; format: cell-based; details: filed as activator, dose 20-60 nM
Method in brief: (§4)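 Western blot on gastric cancer cells exposed to compound or DMSO at 20, 40 and 60 nM for 48 h. Cells were lysed, then the denatured lysates were separated by SDS-PAGE and transferred to PVDF. Membranes were blocked and probed with primary and then secondary antibodies. Hippo pathway proteins were detected.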

MGC-803 [8] = assay: Induction of apoptosis in human MGC-803 cells assessed as late apoptotic cells at 20 nM incubated for 48 hrs by annexin V-FITC and PI staining based flow cytometry analysis (reference value: 4.1 %); format: functional
MGC-803 [9] = assay: Induction of apoptosis in human MGC-803 cells assessed as upregulation of Bak at 20 to 60 nM incubated for 48 hrs by Western blot analysis; format: functional, cell-based; details: dose 20-60 nM; method in brief: as §3
SGC-7901 [10] = assay: Induction of apoptosis in human SGC-7901 cells assessed as upregulation of FADD at 20 to 60 nM incubated for 48 hrs by Western blot analysis; format: functional, cell-based; details: dose 20-60 nM
Method in brief: (§5)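 Cells grown in RPMI-1640 with 10% FBS, penicillin/streptomycin at 37 °C, 5% CO2. Exposure to 20, 40 or 60 nM for 48 h alongside DMSO control. Lysates denatured, resolved by SDS-PAGE, transferred to PVDF, blocked, then probed with primary and secondary antibodies.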

SGC-7901 [11] = assay: Inhibition of tubulin polymerization in human SGC-7901 cells assessed as decrease in filamentous structure at 20 to 60 nmol/L by DAPI staining based microscopic analysis; format: cell-based; details: dose 20-60 nmol/L; method in brief: as §1
SGC-7901 [12] = assay: Induction of apoptosis in human SGC-7901 cells assessed as upregulation of Bak at 20 to 60 nM incubated for 48 hrs by Western blot analysis; format: functional, cell-based; details: dose 20-60 nM; method in brief: as §5
MGC-803 [13] = assay: Induction of apoptosis in human MGC-803 cells assessed as downregulation of XIAP at 20 to 60 nM incubated for 48 hrs by Western blot analysis; format: functional, cell-based; details: dose 20-60 nM; method in brief: as §3
MGC-803 [14] = assay: Displacement of EBI from beta-tubulin in human MGC-803 cells assessed as reduction in tubulin adduct formation incubated for 2 hrs followed by EBI addition and measured after 2 hrs by Western blot analysis; format: cell-based; details: dose 0.25-2.5 µM, time 4.0 hrs
Method in brief: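 EBI competition assay. […] EBI was then added at […] as printed for another 2 h. Harvested cells were immunoblotted with anti-β-tubulin antibody to detect β-tubulin and the alkylated β-tubulin adduct.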

MGC-803 [15] = assay: Activation of Hippo signaling pathway in human […] cells assessed as downregulation of YAP at 20 to 60 nM incubated for 48 hrs by Western blot analysis; format: cell-based; details: filed as activator, dose 20-60 nM; method in brief: as §4
SGC-7901 [16] = assay: Induction of apoptosis in human SGC-7901 cells assessed as late apoptotic cells at 20 nM incubated for 48 hrs by annexin V-FITC and PI staining based flow cytometry analysis (reference value: 2.4 %); format: functional
SGC-7901 [17] = assay: Induction of cell cycle arrest in human SGC-7901 cells assessed as upregulation of Histone-H3 Ser10 at 20 to 60 nM incubated for 48 hrs by Western blot analysis; format: functional, cell-based; details: dose 20-60 nM; method in brief: as §5
SGC-7901 [18] = assay: Induction of apoptosis in human SGC-7901 cells assessed as upregulation of Noxa at 20 to 60 nM incubated for 48 hrs by Western blot analysis; format: functional, cell-based; details: dose 20-60 nM; method in brief: as §5
PC-3 = assay: Antiproliferative activity against human PC-3 cells assessed as reduction in cell viability incubated for 48 hrs by MTT assay; format: functional, cell-based; details: PC-3, 48 h; method in brief: as §2
SGC-7901 [19] = assay: Induction of apoptosis in human SGC-7901 cells assessed as downregulation of c-IAP2 at 20 to 60 nM incubated for 48 hrs by Western blot analysis; format: functional, cell-based; details: dose 20-60 nM; method in brief: as §5
MGC-803 [20] = assay: Antiproliferative activity against human MGC-803 cells assessed as reduction in cell viability at 60 nmol/L incubated for 48 hrs by MTT assay relative to control; format: functional
Method in brief: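 MTT viability in gastric cell lines grown in RPMI-1640 with 10% FBS at 37 °C, 5% CO2. Compound at 20, 40 and 60 nM for 48 h, starting 24 h after seeding 5,000 cells per well. MTT for 4 h, formazan dissolved in DMSO, absorbance at 490 nm. Inhibition expressed relative to control.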

MGC-803 [21] = assay: Activation of Hippo signaling pathway in human […] cells assessed as increase in MST1/2 phosphorylation at 20 to 60 nM incubated for 48 hrs by Western blot analysis; format: cell-based; details: filed as activator, dose 20-60 nM; method in brief: as §4
SGC-7901 [22] = assay: Induction of apoptosis in human SGC-7901 cells assessed as early apoptotic cells at 40 nM incubated for 48 hrs by annexin V-FITC and PI staining based flow cytometry analysis (reference value: 1.4 %); format: functional
SGC-7901 [23] = assay: Induction of apoptosis in human SGC-7901 cells assessed as upregulation of DR5 at 20 to 60 nM incubated for 48 hrs by Western blot analysis; format: functional, cell-based; details: dose 20-60 nM; method in brief: as §5
MGC-803 [24] = assay: Activation of Hippo signaling pathway in human […] cells assessed as decrease in c-MYC expression incubated for 48 hrs by Western blot analysis; format: cell-based; details: filed as activator, dose 20-60 nM; method in brief: as §4

`COc1ccc(CN(C(=O)CSc2nc3ccccc3s2)c2cc(OC)c(OC)c(OC)c2)cc1O` was tested, and the Activity (MGC-803 [1]) was “Active”, the IC50 (GES1) was 0.249 µM and the Activity (SGC-7901 [2]) was “Active”. For the same molecule, the Activity (SGC-7901 [3]) was 47.3%, the Activity (MGC-803 [4]) was “Active” and the Activity (MGC-803 [5]) was “Active”. For the same molecule, the Activity (MGC-803 [6]) was “Dose-dependent effect”, the Activity (SGC-7901 [7]) was “Dose-dependent effect” and the Activity (MGC-803 [8]) was 4.1%. For the same molecule, the Activity (MGC-803 [9]) was “Active”, the Activity (SGC-7901 [10]) was “Active” and the Activity (SGC-7901 [11]) was “Active”. For the same molecule, the Activity (SGC-7901 [12]) was “Active”, the Activity (MGC-803 [13]) was “Active” and the inhibition (MGC-803 [14]) was “Dose-dependent effect”. For the same molecule, the Activity (MGC-803 [15]) was “Active”, the Activity (SGC-7901 [16]) was 4.2% and the Activity (SGC-7901 [17]) was “Active”. The Activity (SGC-7901 [18]) was “Active”, the IC50 (PC-3) was 2.11 µM and the Activity (SGC-7901 [19]) was “Active”. The inhibition at 0.06 µM (MGC-803 [20]) was 72%, the Activity (MGC-803 [21]) was “Active” and the Activity (SGC-7901 [22]) was 9.5%. The Activity (SGC-7901 [23]) was “Active” and the Activity (MGC-803 [24]) was “Dose-dependent effect”.
